Screening data (PubChem BioAssay)
Mdm2 MdmX PPI: inhibitors of human Mdm2/MdmX interaction | O15151+Q00987 | hit rate 3% among 330,000 | SaOS-2 split-luciferase Mdm2/MdmX complementation, luminescence | inhibition, % at 8 µM | AID 485346;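 active = inhibition of at least 50% at 8 µM in the primary screen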
Target sequence (O15151 whole entry, looked up): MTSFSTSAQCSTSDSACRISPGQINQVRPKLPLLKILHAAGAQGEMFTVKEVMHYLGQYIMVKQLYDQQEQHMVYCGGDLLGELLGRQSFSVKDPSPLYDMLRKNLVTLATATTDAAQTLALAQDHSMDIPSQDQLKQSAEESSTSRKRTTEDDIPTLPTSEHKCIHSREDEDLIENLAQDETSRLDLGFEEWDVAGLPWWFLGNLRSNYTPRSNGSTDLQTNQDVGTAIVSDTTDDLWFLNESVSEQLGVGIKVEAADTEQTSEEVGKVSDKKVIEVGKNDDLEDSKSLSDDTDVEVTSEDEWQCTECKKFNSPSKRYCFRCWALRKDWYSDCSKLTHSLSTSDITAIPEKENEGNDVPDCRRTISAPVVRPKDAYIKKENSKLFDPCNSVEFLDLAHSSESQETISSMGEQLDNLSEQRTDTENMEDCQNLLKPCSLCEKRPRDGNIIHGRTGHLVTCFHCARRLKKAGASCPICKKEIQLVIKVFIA
Target sequence (Q00987 whole entry, looked up): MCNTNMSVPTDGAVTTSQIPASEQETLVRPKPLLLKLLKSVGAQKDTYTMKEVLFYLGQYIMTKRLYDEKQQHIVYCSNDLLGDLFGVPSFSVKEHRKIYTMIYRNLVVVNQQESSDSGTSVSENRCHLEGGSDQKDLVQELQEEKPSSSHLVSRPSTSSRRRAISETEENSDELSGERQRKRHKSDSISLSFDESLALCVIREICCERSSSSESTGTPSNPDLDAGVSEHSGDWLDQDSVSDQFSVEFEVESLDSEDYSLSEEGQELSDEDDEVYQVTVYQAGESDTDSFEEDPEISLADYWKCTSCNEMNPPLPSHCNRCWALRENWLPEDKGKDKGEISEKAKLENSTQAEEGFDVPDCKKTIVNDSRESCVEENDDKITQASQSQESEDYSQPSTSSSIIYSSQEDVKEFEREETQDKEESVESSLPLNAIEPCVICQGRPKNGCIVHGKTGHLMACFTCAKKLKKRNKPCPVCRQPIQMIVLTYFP
XBP1 UPR activ: adaptive UPR (XBP1) activation; CHO-XBP1 luciferase reporter, IRE1-XBP1 UPR activation, luminescence; percent of tunicamycin response, DMSO as zero; activation, % at 20 µM; hit rate 0.33% among 330,000; AID 463104;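 active = versus positive control, 20 µM dose yields 30% or more activation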;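 note: 100% = tunicamycin at 10 µg/mL and 0% = DMSO only wells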
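incubation = overnight seeding at 37 °C, 6 h compound treatment at 37 °C | assay system = CHO-XBP1 cells stably carrying IRE1-XBP1-driven luciferase reporter | input = 1000 cells per well | detection = luciferase luminescence | dosing = single point, 20 µM final compound, 1% DMSO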
UBC13 inh: inhibitors of human UBC13 polyubiquitin chain formation. P61088. hit rate 0.47% among 330,000. inhibition, % at 20 µM. TR-FRET; in the data active = inhibition above about 45%, passing the limit was not always enough
Apaf-1 inh: human Apaf-1 inhibition; AID 489030; O14727; inhibition, % at 20 µM; hit rate 0.71% among 330,000; reconstituted apoptosome caspase-3 activity, DEVD-Rh110 fluorescence; active = inhibition of at least 40% at 20 µM;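 note: plate controls were DMSO wells for no effect and DEVD-CHO caspase inhibitor wells for full effect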
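Material: biochemical Apaf-1 apoptosome reconstitution. Medium: Hepes buffer, pH 7.5. Also added: cytochrome c activation, bis-DEVD rhodamine 110 substrate. Timing: 30 min compound preincubation, 50 min activation, room temperature. Measured by: rhodamine 110 fluorescence at Ex 480/Em 540 nm.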
CHOP UPR activ: activators of apoptotic arm of unfolded protein response (CHOP) | CHO-CHOP luciferase reporter, UPR activation, luminescence; percent of tunicamycin response over DMSO baseline | activation, % at 10 µM | hit rate 0.34% among 330,000 | AID 449763;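 active = at 10 µM dose, activation of 40% or more, normalized to positive control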;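 note: 100% = tunicamycin at 10 µg/mL and 0% = DMSO alone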
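Assay system: CHO cells with stable CHOP pathway luciferase reporter; Buffer or medium: F12 plus 10% serum; Times: 16-18 h cell attachment, then 6 h compound exposure, 37 °C; Signal: luciferase luminescence; Read-out basis: percent activation relative to tunicamycin control; Control set: tunicamycin high control, DMSO low control.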
Mdm2 MdmX conf: confirmation of human Mdm2/MdmX interaction inhibitors; inhibition, % at 8 µM; Mdm2-MdmX binding, luminescent assay; shares compounds with Mdm2 MdmX PPI; hit rate 55% among 10,000; in the data active = inhibition above about 40%
FLuc counter: full-length luciferase inhibition in Mdm2/MdmX counter-screen; shares compounds with Mdm2 MdmX PPI; SaOS-2 full-length luciferase counterscreen, luminescence; inhibition, % at 8 µM; hit rate 77% among 6,200;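 active = mean inhibition at 8 µM reaching about 37%, which flags the compound as non-specific, limit read from the data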;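 note: p53-null SaOS-2 cells with luciferase driven by a doxycycline-inducible promoter; compound on cells about two nights before reading with doxycycline added after day one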
* = called active by the depositor; x = no result given. Rows were chosen to be rich in hits. Some 4.1% of all compounds tested hit in one or more screens of this group.

SMILES	Mdm2 MdmX PPI	XBP1 UPR activ	UBC13 inh	Apaf-1 inh	CHOP UPR activ	Mdm2 MdmX conf	FLuc counter
O=C(NN=Cc1ccc(O)cc1O)c1ccccc1NS(=O)(=O)c1cccs1	55*	0	-12	-17	0	38	47*
O=C(Nc1cccc(Cl)c1)c1cc(N=Nc2ccc([N+](=O)[O-])cc2Cl)ccc1O	92*	-5	-105	35	-1	97*	51*
NS(=O)(=O)c1ccc(NC(=O)c2cc(-c3cccs3)nc3ccccc23)cc1	87*	5	13	-2	3	30	x
CCOc1cc(C)nc(NCc2ccccc2)n1	-15	0	0	4	0	x	x
CN(C)C1CCN(Cc2cc(COCc3ccccc3)c3cccnc3c2O)C1 (stereo unspecified)	67*	12	14	18	0	71*	33
Cn1c(-c2c(N)n(CCc3ccccc3)c3nc4ccccc4nc23)nc2ccccc21	47	0	12	-4	12	x	x
COc1ccc(/C=C2\SC(=S)N(CCC(=O)Nc3ccc(O)cc3)C2=O)cc1	17	2	-19	-1	4	x	x
O=C(c1cc(-c2cccnc2)nc2ccc(Br)cc12)N1CCN(c2ncccn2)CC1	52*	-4	-14	15	3	51*	101*
CSc1ncc(Cl)c(C(=O)Nc2cccc(C)c2)n1	-30	-1	10	11	-2	x	x
CCC(C)NC(=O)c1c(N)n(/N=C/c2ccccn2)c2nc3ccccc3nc12 (stereo unspecified)	47	5	6	33	5	x	x
CC(C)N(C(=O)COC(=O)c1ccccc1C(=O)c1ccc(Cl)c([N+](=O)[O-])c1)C(C)C	82*	-2	-5	15	0	23	x
Cc1cc2cc(C#N)c(SCC(=O)Nc3nonc3C)nc2cc1C	69*	-1	-8	3	0	29	x
CCOP(=O)(OCC)c1nc(-c2ccccc2)oc1NCc1ccccc1	6	0	0	21	-1	x	x
CC[C@@]1(c2ccccc2)C(=O)N(C(=O)OC)N1C(=O)OC	19	-1	-7	-1	-1	x	x
Cn1cnc([N+](=O)[O-])c1S(=O)(=O)c1cccc(Cl)c1	68*	-8	1	-13	-11	34	21
N=c1n(CCO)c2ccccc2n1Cc1ccc(Cl)cc1	29	-2	10	-1	-5	x	x
O=C(c1ccc(S(=O)(=O)c2cccc(Cl)c2)c([N+](=O)[O-])c1)N1CCN(Cc2ccccc2)CC1	94*	-2	-2	11	2	85*	58*
O=C(O/N=C(\c1ccccc1)c1ccccn1)c1cccc2ccccc12	87*	3	8	12	2	29	x
Cc1ccc(-c2cc(C(F)F)n3ncc(C(=O)N4CCCc5ccccc54)c3n2)cc1	16	1	5	-1	0	x	x
Cn1nc(Cc2cccc3ccccc23)c(C#N)c1N	21	-1	2	2	0	x	x
Nc1c(C(=O)CSc2nc3ccccc3o2)c(=O)[nH]c(=O)n1C1CC1	80*	3	-13	3	2	19	x
Cc1cccc(/C=N/NC(=O)c2cc(Br)ccc2O)n1	5	2	-7	4	3	x	x
Cc1ccc(C(=O)/C=C/c2ccc(-c3ccccc3[N+](=O)[O-])o2)cc1	11	0	-27	28	2	x	x
COc1ccc2cc(C(N)=O)c(=Nc3ccc(C)cc3)oc2c1	54*	1	1	13	3	46*	35
Cc1cc(=O)n(C)c2ccc(S(=O)(=O)N3CCOCC3)cc12	18	3	-10	-5	-1	x	x
SMILES	Mdm2 MdmX PPI	XBP1 UPR activ	UBC13 inh	Apaf-1 inh	CHOP UPR activ	Mdm2 MdmX conf	FLuc counter
O=[N+]([O-])/C=C/c1c(OCc2ccccc2)ccc2ccccc12	95*	-5	-8	21	0	100*	50*
N#CC1=C(N)N2C(=C(C#N)C1c1cccc(Br)c1)Nc1ccccc12 (stereo unspecified)	100*	14	11	12	1	44*	40*
Cc1nnc(SCC(=O)NNC(=O)c2ccc(Br)cc2)n1C	-1	0	3	9	-2	x	x
Cc1ccc2[nH]c(O)c(N=Nc3nc4ccccc4s3)c2c1	68*	-2	-251	14	1	55*	47*
Cc1ccc(NC(=S)N=Nc2c(O)n(C)c3ccc(S(=O)(=O)N4CCOCC4)cc23)cc1C	52*	-2	-34	2	6	41*	48*
COC(=O)[C@@]12CCCCN1[C@H](c1ccc(-c3cccc(Cl)c3)cc1)[C@@H]1C(=O)N(C)C(=O)[C@@H]12	78*	2	2	32	1	31	x
CCn1c(-c2ccccc2)csc1=Nc1ccc(O)cc1	-258	2	4	7	4	x	x
C=CCn1c(SCc2c(C)noc2C)nc2sc3c(c2c1=O)CCCCC3	39	-1	-4	27	-1	x	x
COc1cccc(-n2c(SCC(=O)N3CCCCC3)nc3c([nH]c4ccccc43)c2=O)c1	79*	9	-10	-4	3	31	x
COc1ccc(-c2cc(C(F)F)n3ncc(C(=O)N4CCN5CCCC5C4)c3n2)cc1 (stereo unspecified)	5	8	13	-7	3	x	x
O=C(Nc1ccccc1O)c1ccc(NS(=O)(=O)c2cccc3cccnc23)cc1	77*	18	-2	-6	1	24	x
COc1nc(-c2ccc(Cl)cc2)ccc1-c1noc(-c2ccco2)n1	54*	0	9	7	1	-9	x
COCCNC(=O)C1CCCN(S(=O)(=O)c2c(C)noc2/C=C/c2cccs2)C1 (stereo unspecified)	-17	2	18	-22	4	x	x
Cc1cc(-n2c(C)cc(C(=O)COc3ccc(Cl)cc3C(N)=O)c2C)no1	6	-1	-10	-4	-1	x	x
CN(CC(=O)Nc1ccc(F)c(Cl)c1)S(=O)(=O)c1ccc2c(c1)n(C)c(=O)c(=O)n2C	-6	-6	-6	9	2	x	x
CCOc1cc(CNCC(C)C)cc(Cl)c1OCc1ccccc1	6	-1	14	0	0	x	x
CC(C)(C)C(=O)Nc1ccc(NC(=O)c2ccco2)nc1	90*	-12	-3	10	-9	92*	58*
COc1ccc(N/C=C/C(=O)c2cc(OC)c(OC)c(OC)c2)cc1	68*	29	-6	-2	10	60*	57*
CSc1nc2nccc(/C=C\c3ccccc3)n2n1	75*	-2	-6	5	1	66*	24
